Measurements reported in ChEMBL document CHEMBL1123113, “"Reverse" and "symmetrical" analogues of actinomycin D: metabolic activation and in vitro and in vivo tumor growth inhibitory activities” (J Med Chem, 1985).
Where “and” joins values, the source holds several entries; their conditions need not be identical. Equal values may be shown once.

Legend:
[1] = IC50 DNA/IC50 RNA ratio of the compound; type: functional
How it was run: (§1)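 P388 cells were exposed for 1 h. IC50 (µM) was taken as 50% reduction of methyl-[3H]thymidine (DNA) or 2-[14C]uridine (RNA) incorporation into acid-precipitable material. The ratio is IC50 DNA divided by IC50 RNA.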

Mus musculus [2] = assay: Antitumor activity against B16 melanoma in terms of percentage increase in life span in mice at an optimal dose of 1200 ug/kg administered ip; type: functional
Mus musculus [3] = assay: Antitumor activity against P388 leukemia cells in terms of median survival time of mice at an optimal dose of 1200 ug/kg administered ip; type: functional
Mus musculus [4] = species on record: Mus musculus; assay: Dose providing an increase in the life span of 45% over control in P388 tumor bearing mice; type: functional; details: read-out: MED
How it was run: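 MED is the ip dose in mg/kg, given on days 1, 5 and 9 starting 1 day after implantation, that gives a 45% increase in life span over control in P388-bearing mice. It was derived from plotted log-dose response data.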

Mus musculus [5] = assay: Antitumor activity against B16 melanoma in terms of median survival time of mice at an optimal dose of 1200 ug/kg administered ip; type: functional
Rattus norvegicus [6] = species on record: Rattus norvegicus; assay: Compound tested for NADPH oxidation in rat hepatic mycrosomal incubation; type: functional
How it was run: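 Phenobarbital-induced male Sprague-Dawley rat liver microsomes were placed in both cuvettes, without epinephrine. NADPH 0.4 mM was added to the sample side only, and absorbance was read at 340 nm. Percent stimulation = (drug rate − basal)/basal × 100. Values are the average ± standard errors of triplicates.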

Mus musculus [7] = assay: Antitumor activity against P388 leukemia cells in terms of percentage increase in life span in mice at an optimal dose of 1200 ug/kg administered ip; type: functional
CCRF-CEM = assay: Inhibitory dose required for the inhibition of human lymphoblastic leukemia cells(CCRF-CEM); type: functional; details: read-out: ID50 (the source's name)
Rattus norvegicus [8] = species on record: Rattus norvegicus; assay: Compound tested for adrenochrome formation in rat hepatic mycrosomal incubation; type: functional
How it was run: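 Adrenochrome assay for superoxide: epinephrine in 0.01 N HCl plus 300 µg of phenobarbital-induced rat liver microsomes at 37 °C. NADPH 0.4 mM was added to the sample side 1 min later, and the rate was read at 480 nm (ε 4.02 mM−1 cm−1). Drugs were at ≤100 µM, made in 150 mM KCl–50 mM Tris, pH 7.4. Percent stimulation is over basal rate, in triplicate.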

Mus musculus [9] = assay: In vivo antitumor activity was determined against P388 leukemia mice as number of mice survived after administration of 1200 ug/Kg dose of compound; Value represented as no of survivors/ treated = 0/8; type: functional
Mus musculus [10] = assay: In vivo antitumor activity was determined against B16 melanoma mice as number of mice survived after administration of 1200 ug/Kg dose of compound; Value represented as no of survivors/ treated = 1/9; type: functional
[11] = Minimum tolerated dose is the lethal dose for 10% normal mice for deaths during 21 days; type: ADME, organism-based; details: mouse, in vivo
How it was run: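 Tumor-free male BDF1 mice (18–22 g) received a broad dose range ip in 5% dimethyl sulfoxide-saline on days 1, 5 and 9. Deaths were recorded over 21 days. The LD10 (dose killing 10% of animals) was calculated from a plot of log-dose vs. percent mortality.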

[12] = Therapeutic index (MTD/MED) value of the compound; details: read-out: TI
P388 [13] = assay: (§2) Inhibition of DNA synthesis was measured as the concentration required to cause 50% reduction (in 1h) in methyl [3H]thymidine incorporation into acid precipitable material using P388 cells; type: functional, cell-based; details: Mus musculus; how it was run: as §1
P388 [14] = assay: (§3) Inhibition of RNA synthesis was measured as the concentration required to cause 50% reduction (in 1h) in 2-[14C]uridine incorporation into acid precipitable material using P388 cells; type: functional, cell-based; details: Mus musculus, P388, 1 h
Mus musculus [15] = assay: In vivo antitumor activity was determined against B16 melanoma mice as number of mice survived after administration of 250 ug/Kg dose of compound; Value represented as no of survivors/ treated = 2/9; type: functional
Mus musculus [16] = assay: Antitumor activity against P388 leukemia cells in terms of percentage increase in life span in mice at an optimal dose of 300 ug/kg administered ip; type: functional
P388 [17] = assay: as §3; type: functional; details: Mus musculus, P388, 1 h; read-out: ID50 (the source's name)
Mus musculus [18] = assay: Antitumor activity against P388 leukemia cells in terms of median survival time of mice at an optimal dose of 300 ug/kg administered ip; type: functional
Mus musculus [19] = assay: Antitumor activity against B16 melanoma in terms of median survival time of mice at an optimal dose of 250 ug/kg administered ip; type: functional
Mus musculus [20] = species on record: Mus musculus; assay: Antitumor activity against B16 melanoma in terms of percentage increase in life span in mice after 65 days; type: functional
P388 [21] = assay: as §2; type: functional; details: Mus musculus, read-out: ID50 (the source's name); how it was run: as §1
Mus musculus [22] = assay: In vivo antitumor activity was determined against P388 leukemia mice as number of mice survived after administration of 300 ug/Kg dose of compound; Value represented as no of survivors/ treated = 0/8; type: functional
[23] = Therapeutic index ([…]) value of the compound; details: read-out: TI
How it was run: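 MED is the dose giving a 45% increase in life span over control in male BDF1 mice implanted ip with 10^6 P388 cells and treated ip on days 1, 5 and 9. MTD is the 21-day LD10 in tumor-free male BDF1 mice (18–22 g), dosed ip on the same days. Both values come from plotted log-dose response data.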

## Cc1c2oc3c(C)c(O)c(N)c(C(=O)N[C@H]4C(=O)N[C@@H](C(C)C)C(=O)N5CCC[C@H]5C(=O)N(C)CC(=O)N(C)[C@H](C(C)C)C(=O)O[C@H]4C)c3nc-2c(C(=O)N[C@@H]2C(=O)N[C@H](C(C)C)C(=O)N3CCC[C@@H]3C(=O)N(C)CC(=O)N(C)[C@@H](C(C)C)C(=O)O[C@@H]2C)c(N)c1=O
[1]
  Ratio: 0.97

## Cc1c2oc3c(C)c(O)c(N)c(C(=O)N[C@H]4C(=O)N[C@@H](C(C)C)C(=O)N5CCC[C@H]5C(=O)N(C)CC(=O)N(C)[C@H](C(C)C)C(=O)O[C@H]4C)c3nc-2c(C(=O)N[C@@H]2C(=O)N[C@H](C(C)C)C(=O)N3CCC[C@@H]3C(=O)N(C)CC(=O)N(C)[C@@H](C(C)C)C(=O)O[C@@H]2C)cc1=O
[1]
  Ratio: 1

## Cc1c2oc3c(C)c(O)c(N)c(C(=O)N[C@@H]4C(=O)N[C@H](C(C)C)C(=O)N5CCC[C@H]5C(=O)N(C)CC(=O)N(C)[C@@H](C(C)C)C(=O)O[C@@H]4C)c3nc-2c(C(=O)N[C@@H]2C(=O)N[C@H](C(C)C)C(=O)N3CCC[C@H]3C(=O)N(C)CC(=O)N(C)[C@@H](C(C)C)C(=O)O[C@@H]2C)cc1=O
Mus musculus [2]
  ILS at 1.2 mg/kg: 52%
Mus musculus [3]
  MST: 26 days
Mus musculus [4]
  minimal effective dose: 0.275 mg/kg
Mus musculus [5]
  MST: 44 days
Rattus norvegicus [6]
  NADPH oxidation: 29.9 nM min-1 (mg of protein)-1
Mus musculus [7]
  ILS at 1.2 mg/kg: 136%
CCRF-CEM
  IC50: 1000 nM
Rattus norvegicus [8]
  adrenochrome formation: 7.29 nM min-1 (mg of protein)-1
Mus musculus [9]
  Survivors: 0
Mus musculus [10]
  Survivors: 1

## Cc1c2oc3c(C)c4oc(-c5ccccc5)nc4c(C(=O)N[C@@H]4C(=O)N[C@H](C(C)C)C(=O)N5CCC[C@H]5C(=O)N(C)CC(=O)N(C)[C@@H](C(C)C)C(=O)O[C@@H]4C)c3nc-2c(C(=O)N[C@@H]2C(=O)N[C@H](C(C)C)C(=O)N3CCC[C@H]3C(=O)N(C)CC(=O)N(C)[C@@H](C(C)C)C(=O)O[C@@H]2C)cc1=O
[11]
  MTD at 504 h: 2 mg/kg
[12]
  selectivity ratio: 10
P388 [13]
  IC50: 5700 nM
P388 [14]
  IC50: 3200 nM

## Cc1c2oc3c(C)ccc(C(=O)N[C@@H]4C(=O)N[C@H](C(C)C)C(=O)N5CCC[C@H]5C(=O)NCC(=O)N[C@@H](C(C)C)C(=O)O[C@@H]4C)c3nc-2c(C(=O)N[C@@H]2C(=O)N[C@H](C(C)C)C(=O)N3CCC[C@H]3C(=O)NCC(=O)N[C@@H](C(C)C)C(=O)O[C@@H]2C)c(N)c1=O [ACTINOMYCITIN]
Mus musculus [15]
  Survivors: 2
Mus musculus [16]
  ILS at 0.3 mg/kg: 136%
P388 [17]
  IC50: 0.05 nM
Mus musculus [4]
  minimal effective dose: 0.0625 mg/kg
Rattus norvegicus [6]
  NADPH oxidation: 9.11 nM min-1 (mg of protein)-1 and 10.01 nM min-1 (mg of protein)-1
Mus musculus [18]
  MST: 26 days
CCRF-CEM
  IC50: 50 nM
Rattus norvegicus [8]
  adrenochrome formation: 2.11 nM min-1 (mg of protein)-1 and 2.29 nM min-1 (mg of protein)-1
Mus musculus [19]
  MST: 43 range
[11]
  MTD at 504 h: 0.25 mg/kg
Mus musculus [20]
  ILS: 48%
P388 [21]
  IC50: 1.12 nM
Mus musculus [22]
  Survivors: 0
[23]
  selectivity ratio: 4

## Cc1c2oc3c(C)c4oc(-c5ccccc5)nc4c(C(=O)N[C@@H]4C(=O)N[C@H](C(C)C)C(=O)N5CCC[C@H]5C(=O)N(C)CC(=O)N(C)[C@@H](C(C)C)C(=O)O[C@@H]4C)c3nc-2c(C(=O)N[C@@H]2C(=O)N[C@H](C(C)C)C(=O)N3CCC[C@H]3C(=O)N(C)CC(=O)N(C)[C@@H](C(C)C)C(=O)O[C@@H]2C)c(N)c1=O
[11]
  MTD at 504 h: 1.8 mg/kg
[12]
  selectivity ratio: 60
P388 [13]
  IC50: 800 nM
P388 [14]
  IC50: 70 nM

## Cc1c2oc3c(C)c4oc(-c5ccccc5)nc4c(C(=O)N[C@H]4C(=O)N[C@@H](C(C)C)C(=O)N5CCC[C@H]5C(=O)NCC(=O)N(C)[C@H](C(C)C)C(=O)O[C@H]4C)c3nc-2c(C(=O)N[C@@H]2C(=O)N[C@H](C(C)C)C(=O)N3CCC[C@@H]3C(=O)NCC(=O)N[C@@H](C(C)C)C(=O)O[C@@H]2C)cc1=O
[1]
  Ratio: 1.78

## Cc1c2oc3c(C)c4oc(-c5ccccc5)nc4c(C(=O)N[C@H]4C(=O)N[C@@H](C(C)C)C(=O)N5CCC[C@H]5C(=O)N(C)CC(=O)N(C)[C@H](C(C)C)C(=O)O[C@H]4C)c3nc-2c(C(=O)N[C@@H]2C(=O)N[C@H](C(C)C)C(=O)N3CCC[C@@H]3C(=O)N(C)CC(=O)N(C)[C@@H](C(C)C)C(=O)O[C@@H]2C)c(N)c1=O
[1]
  Ratio: 11.4
